Test results published in ChEMBL document CHEMBL1125261, “1-Naphthylpiperazine derivatives as potential atypical antipsychotic agents” (J Med Chem, 1991).
Active and inactive are the calls of the source. The rule behind the calls is not given here.

Legend:
D(2) dopamine receptor = D(2) dopamine receptor (Rattus norvegicus, UniProt P61169); assay: Binding affinity to dopamine receptor D2 in the rat brain using [3H]NPA as radioligand; assay type: tissue-based
In short: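 Rat brain D2 binding with [3H]NPA as ligand. IC50 taken from dose-response curves over three log concentrations of test compound, each in triplicate.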

[1] = target: Adrenergic receptor alpha; assay: In vitro binding activity against Alpha receptor in rat brain using [3H]prazosin; assay type: tissue-based
In short: (§1)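 Whole rat brain minus cerebellum homogenized and washed twice in 50 mM Tris-HCl pH 7.7, resuspended in Tris pH 8.0. Incubated in triplicate with 0.22 nM (final) [3H]prazosin and drug, 25 °C, 30 min. Blank was 50 μM norepinephrine. Filtered through glass fiber and scintillation counted. IC50 from three log concentrations in triplicate.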

Rattus norvegicus [2] = assay: Compound was evaluated for the inhibition of apomorphine induced stereotypy behavior in rats after sc administration.; assay type: functional; parameters: unit not given here
In short: (§2)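 Male Sprague-Dawley rats (250–300 g, five per group) given test drug (2 mL/kg) or saline. At 1, 3 and 5 h they received apomorphine 0.75 mg/kg sc in water with 0.1% ascorbic acid. Stereotypy was rated every 10 min up to 50 min. ANOVA then Dunnett's t test over half-log dose multiples; MED was the lowest significant dose.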

Rattus norvegicus [3] = assay: Antipsychotic activity determined in vivo by inhibition of amphetamine induced locomotor behavior in rats by the po administration.; assay type: functional
In short: (§3)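 Male Sprague-Dawley rats (275–325 g, eight per group) habituated overnight in automated activity boxes, then dosed with test compound suspended in 90% saline/5% ethanol/5% Emulphor. d-Amphetamine sulfate 1.36 mg/kg given 1 h later. Floor quadrant crossings counted over 3 h. ANOVA with Dunnett's test; ED50 and 95% confidence limits by probit analysis of means converted to percent inhibition.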

Rattus norvegicus [4] = assay: Antipsychotic activity determined in vivo by inhibition of amphetamine induced locomotor behavior in rats by the sc administration.; assay type: functional; in short: as §3
Rattus norvegicus [5] = assay: Compound was evaluated for the inhibition of haloperidol induced catalepsy behavior in rats after sc administration.; assay type: functional; parameters: unit not given here
In short: (§4)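 Catalepsy was tested on a horizontal rod after 3 h. Test drug or vehicle was then given and catalepsy duration scored every 30 min for 2.5 h. One-way ANOVA with Dunnett's test over half-log dose multiples; MED was the lowest significant dose.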

[6] = target: T1, Serotonin 2 (5-HT2) receptor (Rattus norvegicus, UniProt P30994+P08909+P14842); assay: (§5) Compound was evaluated In vitro for its activity by binding to 5-hydroxytryptamine 2 receptor in the rat brain using [3H]ketanserin as radioligand.; assay type: tissue-based
In short: (§6)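 Frozen male Sprague-Dawley rat brain cut into 20-μm cryostat sections. Incubated in 50 mM Tris pH 7.5 with 1 nM [3H]ketanserin and test drug, room temperature, 30 min; nonspecific binding with 2 μM pipamperone. Washed in ice-cold buffer, exposed to tritium film 6 weeks, read by densitometry.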

[7] = target: T2, 5-hydroxytryptamine receptor 1A (Rattus norvegicus, UniProt P19327); assay: Binding affinity to 5-hydroxytryptamine 1A receptor in the rat brain using [3H]8-hydroxy-2-(di-n-propylamine)tetralin as radioligand.; assay type: tissue-based
T2 sequence (P19327 whole entry): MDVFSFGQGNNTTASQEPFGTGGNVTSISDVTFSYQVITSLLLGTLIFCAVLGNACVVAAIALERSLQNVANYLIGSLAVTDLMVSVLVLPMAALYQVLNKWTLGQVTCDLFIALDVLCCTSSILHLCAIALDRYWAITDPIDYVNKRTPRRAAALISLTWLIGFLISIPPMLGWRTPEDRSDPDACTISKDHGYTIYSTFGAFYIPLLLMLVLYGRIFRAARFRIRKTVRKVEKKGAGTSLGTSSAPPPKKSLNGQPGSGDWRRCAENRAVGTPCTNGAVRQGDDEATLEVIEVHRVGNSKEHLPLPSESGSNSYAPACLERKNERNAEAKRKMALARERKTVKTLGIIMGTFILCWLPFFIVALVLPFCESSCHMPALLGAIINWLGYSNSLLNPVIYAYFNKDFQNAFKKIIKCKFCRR
In short: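 Rat forebrain P2 membranes: lysed in 5 mM Tris acetate pH 7.4, washed, preincubated 30 min at 30 °C. Incubated with [3H]-8-OH-DPAT and test drug, 30 °C, 20 min; filtered, scintillation counted.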

Rattus norvegicus [8] = assay: Compound was evaluated for the inhibition of apomorphine induced stereotypy behavior in rats after ip administration.; assay type: functional; in short: as §2
Rattus norvegicus [9] = assay: Compound was evaluated for the inhibition of apomorphine induced stereotypy behavior in rats after po administration.; assay type: functional; in short: as §2
Rattus norvegicus [10] = assay: Compound was evaluated for the inhibition of haloperidol induced catalepsy behavior in rats after po administration.; assay type: functional; in short: as §4
[11] = target: T1, Serotonin 2 (5-HT2) receptor; assay: as §5; assay type: tissue-based; remark: listed apart in the source
Rattus norvegicus [12] = assay: Compound was evaluated for the inhibition of haloperidol induced catalepsy behavior in rats after sc administration; Inactive; assay type: functional, organism-based
Rattus norvegicus [13] = assay: Compound was evaluated for inhibition of apomorphine induced stereotypy behavior in rats after sc administration.; assay type: functional; in short: as §2
[14] = target: T1, Serotonin 2 (5-HT2) receptor; assay: Compound was evaluated for its activity by binding to 5-hydroxytryptamine 2 receptor in the rat brain using [3H]ketanserin as radioligand.; assay type: tissue-based; in short: as §6
[15] = target: Adrenergic receptor alpha; assay: Compound was evaluated In vitro for its activity by binding to Alpha receptor in the rat brain using [3H]prazosin as radioligand.; assay type: tissue-based; in short: as §1
[16] = target: Adrenergic receptor alpha; assay: Compound was evaluated In vitro for its activity by binding to Alpha adrenergic receptor in the rat brain using [3H]prazosin as radioligand.; assay type: tissue-based

Sequence of D(2) dopamine receptor (P61169 whole entry): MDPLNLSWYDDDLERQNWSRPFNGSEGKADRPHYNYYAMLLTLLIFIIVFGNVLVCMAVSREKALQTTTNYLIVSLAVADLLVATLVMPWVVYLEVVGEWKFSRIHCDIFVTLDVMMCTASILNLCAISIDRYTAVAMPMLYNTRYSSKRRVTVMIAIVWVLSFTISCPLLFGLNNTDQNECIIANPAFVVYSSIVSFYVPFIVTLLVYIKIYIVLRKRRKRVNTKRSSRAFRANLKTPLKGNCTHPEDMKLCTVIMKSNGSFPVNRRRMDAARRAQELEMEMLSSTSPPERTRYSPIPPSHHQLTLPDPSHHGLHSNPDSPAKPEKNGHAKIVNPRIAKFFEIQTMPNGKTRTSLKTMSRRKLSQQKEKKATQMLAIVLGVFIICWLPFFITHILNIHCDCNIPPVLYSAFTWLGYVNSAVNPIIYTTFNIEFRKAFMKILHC

Question: Which IC50 (D(2) dopamine receptor) does the source give for `Cc1nc(-c2ccc(CCN3CCN(c4cccc5ccccc45)CC3)cc2)cs1` here?
Answer: 108 nM

Question: And the IC50 [1]?
Answer: 166 nM

Question: And the MED (Rattus norvegicus [2])?
Answer: >10

Question: For `Oc1nc2ccc(CCN3CCN(c4cccc5ccccc45)CC3)cc2o1`, which IC50 (D(2) dopamine receptor) is on record?
Answer: 44 nM

Question: And the ED50 (Rattus norvegicus [3])?
Answer: 40.5 mg/kg

Question: What about the ED50 (Rattus norvegicus [4]) of the same compound?
Answer: 1.6 mg/kg

Question: What about the MED (Rattus norvegicus [5]) of the same compound?
Answer: >10

Question: And the IC50 [6]?
Answer: 10 nM

Question: And the IC50 [1]?
Answer: 45 nM

Question: What about the MED (Rattus norvegicus [2]) of the same compound?
Answer: 10

Question: What about the IC50 [7] of the same compound?
Answer: 6.2 nM

Question: Which results are given for `Nc1nc(-c2ccc(CCN3CCN(c4cccc5ccccc45)CC3)cc2)cs1`?
Answer: IC50 (D(2) dopamine receptor): 72 nM; MED (Rattus norvegicus [8]): 10; ED50 (Rattus norvegicus [3]): 25.3 mg/kg; MED (Rattus norvegicus [9]): 32; MED (Rattus norvegicus [10]): 3.2; IC50 [11]: 385 nM; IC50 [1]: 135 nM; IC50 [7]: 11 nM

Question: For `CN1CCN(C2=Nc3cc(Cl)ccc3Nc3ccccc32)CC1` [CLOZAPINE], which ED50 (Rattus norvegicus [4]) is on record?
Answer: 6.9 mg/kg

Question: What about the MED (Rattus norvegicus [12]) of the same compound?
Answer: inactive

Question: Which results are given for `Cc1sc(N)nc1-c1ccc(CCN2CCN(c3cccc4ccccc34)CC2)cc1`?
Answer: IC50 (D(2) dopamine receptor): 159 nM; ED50 (Rattus norvegicus [4]): > 10 mg/kg; MED (Rattus norvegicus [13]): >3.2; MED (Rattus norvegicus [5]): >3.2; IC50 [1]: 234 nM

Question: For `c1ccc2c(N3CCNCC3)cccc2c1`, which IC50 [14] is on record?
Answer: 62 nM

Question: Which results are given for `O=C(CCCN1CCC(O)(c2ccc(Cl)cc2)CC1)c1ccc(F)cc1` [HALOPERIDOL]?
Answer: MED (Rattus norvegicus [12]): inactive; MED (Rattus norvegicus [2]): 0.032

Question: For `O=C1Cc2cc(CCN3CCN(c4cccc5ccccc45)CC3)ccc2N1`, which IC50 (D(2) dopamine receptor) is on record?
Answer: 38 nM

Question: And the ED50 (Rattus norvegicus [3])?
Answer: 13.3 mg/kg

Question: What about the ED50 (Rattus norvegicus [4]) of the same compound?
Answer: 1.21 mg/kg

Question: And the MED (Rattus norvegicus [10])?
Answer: 10

Question: What about the IC50 [11] of the same compound?
Answer: 20 nM

Question: What about the MED (Rattus norvegicus [5]) of the same compound?
Answer: >10

Question: What about the IC50 [1] of the same compound?
Answer: 24 nM

Question: And the IC50 [7]?
Answer: 4.87 nM

Question: Which IC50 (D(2) dopamine receptor) does the source give for `CNc1nc(-c2ccc(CCN3CCN(c4cccc5ccccc45)CC3)cc2)cs1` here?
Answer: 155 nM

Question: And the IC50 [15]?
Answer: 252 nM

Question: What about the MED (Rattus norvegicus [2]) of the same compound?
Answer: >10

Question: With `Oc1nc(-c2ccc(CCN3CCN(c4cccc5ccccc45)CC3)cc2)cs1` as the compound, how does the IC50 (D(2) dopamine receptor) read?
Answer: 80 nM

Question: And the IC50 [14]?
Answer: 249 nM

Question: What about the ED50 (Rattus norvegicus [4]) of the same compound?
Answer: > 10 mg/kg

Question: What about the MED (Rattus norvegicus [5]) of the same compound?
Answer: 10

Question: What about the IC50 [1] of the same compound?
Answer: 65 nM

Question: What about the MED (Rattus norvegicus [2]) of the same compound?
Answer: >17.8

Question: What does the source list for `Oc1nc2ccc(CCN3CCN(c4cccc5ccccc45)CC3)cc2s1`?
Answer: IC50 [16]: 24 nM; IC50 [11]: 50 nM; MED (Rattus norvegicus [2]): >10; IC50 [7]: 2.2 nM

Question: Which IC50 (D(2) dopamine receptor) does the source give for `c1ccc2c(N3CCN(CCc4ccc(-c5csnn5)cc4)CC3)cccc2c1` here?
Answer: 83 nM

Question: What about the IC50 [14] of the same compound?
Answer: 237 nM

Question: And the IC50 [1]?
Answer: 105 nM

Question: And the MED (Rattus norvegicus [2])?
Answer: >10

Question: `CCN1C(=O)Cc2cc(CCN3CCN(c4cccc5ccccc45)CC3)ccc21` was tested. Which IC50 (D(2) dopamine receptor) did it give?
Answer: 81.2 nM

Question: And the IC50 [1]?
Answer: 248 nM

Question: What about the IC50 [7] of the same compound?
Answer: 2.9 nM

Question: With `CC1(C)C(=O)Nc2ccc(CCN3CCN(c4cccc5ccccc45)CC3)cc21` as the compound, how does the IC50 (D(2) dopamine receptor) read?
Answer: 86 nM

Question: And the IC50 [6]?
Answer: 11.8 nM

Question: What about the IC50 [1] of the same compound?
Answer: 40 nM

Question: And the IC50 [7]?
Answer: 6.9 nM
